Tests used:
[1] = target: Metabotropic glutamate receptor 5 (Rattus norvegicus, UniProt P31424); assay: Displacement of […] from mGluR5 in rat brain membrane; format: cell membranes
Method in brief: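 Competition binding against [³H]MPEPy in rat whole-brain membranes (minus cerebellum and brainstem), homogenized in 50 mM Tris-HCl/saline pH 7.5, pelleted at 39 800 g. Membranes 5 mg/800 µL final. Competitor from 10 mM ethanol stock, final 0.01 nM to 1 mM. Incubated 1 h at 22 °C, filtered on PEI-soaked GF/B, washed with cold saline, scintillation counted. Three determinations.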

[2] = target: 5-hydroxytryptamine receptor 6 (Homo sapiens, UniProt P50406); assay: Displacement of [3H]LSD from 5HT6 receptor
[3] = target: Sodium-dependent serotonin transporter (Homo sapiens, UniProt P31645); assay: Displacement of [3H]citalopram from SERT
[4] = target: Metabotropic glutamate receptor 6 (Homo sapiens, UniProt O15303); assay: Binding affinity at mGluR6
[5] = target: Histamine H3 receptor (Homo sapiens, UniProt Q9Y5N1); assay: Binding affinity to histamine H3 receptor
[6] = target: Alpha-2B adrenergic receptor (Homo sapiens, UniProt P18089); assay: Displacement of [3H][…] from adrenergic alpha-2B receptor
[7] = target: Alpha-1B adrenergic receptor (Homo sapiens, UniProt P35368); assay: Displacement of [3H]prazosin from adrenergic alpha-1B receptor
[8] = target: Sigma non-opioid intracellular receptor 1 (Homo sapiens, UniProt Q99720); assay: Binding affinity to sigma1 receptor
[9] = Lipophilicity, log D of the compound; format: physicochemical; conditions: octanol/water
Method in brief: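 Partition of the [18F]-labeled radioligand between n-octanol and sodium phosphate buffer (0.15 M, pH 7.4) was measured, following a general method described earlier.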

[10] = target: Metabotropic glutamate receptor 8 (Homo sapiens, UniProt O00222); assay: Binding affinity at mGluR8
[11] = target: D(2) dopamine receptor (Homo sapiens, UniProt P14416); assay: Displacement of [3H]N-methylspiperone from dopamine D2 receptor
[12] = target: Histamine H4 receptor (Homo sapiens, UniProt Q9H3N8); assay: Binding affinity to histamine H4 receptor
[13] = target: Delta-type opioid receptor (Homo sapiens, UniProt P41143); assay: Displacement of [3H]DADLE from delta opioid receptor
[14] = target: Serotonin 3 (5-HT3) receptor; assay: Displacement of [3H]zacopride from 5HT3 receptor; format: protein-complex assay, Homo sapiens
[15] = target: Beta-2 adrenergic receptor (Homo sapiens, UniProt P07550); assay: Displacement of [125I]pindolol from adrenergic beta-2 receptor
[16] = target: 5-hydroxytryptamine receptor 2A (Homo sapiens, UniProt P28223); assay: Displacement of [3H]ketanserin from 5HT2A receptor
[17] = target: Metabotropic glutamate receptor 4 (Homo sapiens, UniProt Q14833); assay: Binding affinity at mGluR4
[18] = target: Muscarinic acetylcholine receptor M4 (Homo sapiens, UniProt P08173); assay: Displacement of [3H]QNB from muscarinic M4 receptor
[19] = target: Histamine H1 receptor (Homo sapiens, UniProt P35367); assay: Binding affinity to histamine H1 receptor
[20] = target: Beta-1 adrenergic receptor (Homo sapiens, UniProt P08588); assay: Displacement of [125I]pindolol from adrenergic beta-1 receptor
[21] = target: D(4) dopamine receptor (Homo sapiens, UniProt P21917); assay: Displacement of [3H]N-methylspiperone from dopamine D4 receptor
[22] = target: 5-hydroxytryptamine receptor 1D (Homo sapiens, UniProt P28221); assay: Displacement of [3H]GR-125743 from 5HT1D receptor
[23] = target: 5-hydroxytryptamine receptor 7 (Homo sapiens, UniProt P34969); assay: Displacement of [3H]LSD from 5HT7 receptor
[24] = target: D(3) dopamine receptor (Homo sapiens, UniProt P35462); assay: Displacement of [3H]N-methylspiperone from dopamine D3 receptor
[25] = target: Alpha-1A adrenergic receptor (Homo sapiens, UniProt P35348); assay: Displacement of [3H]prazosin from adrenergic alpha-1A receptor
[26] = Displacement of [3H]MK-801 from NMDA receptor; design: species or system Homo sapiens
[27] = target: Muscarinic acetylcholine receptor M2 (Homo sapiens, UniProt P08172); assay: Displacement of [3H]QNB from muscarinic M2 receptor
[28] = target: Metabotropic glutamate receptor 2 (Homo sapiens, UniProt Q14416); assay: Binding affinity at mGluR2
[29] = target: Alpha-2A adrenergic receptor (Homo sapiens, UniProt P08913); assay: Displacement of [3H][…] from adrenergic alpha2A receptor
[30] = target: Muscarinic acetylcholine receptor M1 (Homo sapiens, UniProt P11229); assay: Displacement of [3H]QNB from muscarinic M1 receptor
[31] = target: 5-hydroxytryptamine receptor 2C (Homo sapiens, UniProt P28335); assay: Displacement of [3H]mesulergine from 5HT2C receptor
[32] = target: Histamine H2 receptor (Homo sapiens, UniProt P25021); assay: Binding affinity to from histamine H2 receptor
[33] = target: D(1A) dopamine receptor (Homo sapiens, UniProt P21728); assay: Displacement of [3H]SCH-23390 from dopamine D1 receptor
[34] = target: Sodium-dependent noradrenaline transporter (Homo sapiens, UniProt P23975); assay: Displacement of [3H]nisoxitine from NET
[35] = target: Muscarinic acetylcholine receptor M5 (Homo sapiens, UniProt P08912); assay: Displacement of [3H]QNB from muscarinic M5 receptor
[36] = target: Sodium-dependent dopamine transporter (Homo sapiens, UniProt Q01959); assay: Displacement of [3H]WIN-35428 from DAT
[37] = target: 5-hydroxytryptamine receptor 1E (Homo sapiens, UniProt P28566); assay: Displacement of [3H]5-HT from 5HT1E receptor
[38] = target: Muscarinic acetylcholine receptor M3 (Homo sapiens, UniProt P20309); assay: Displacement of [3H]QNB from muscarinic M3 receptor
[39] = target: 5-hydroxytryptamine receptor 2B (Homo sapiens, UniProt P41595); assay: Displacement of [3H]LSD from 5HT2B receptor
[40] = target: Kappa-type opioid receptor (Homo sapiens, UniProt P41145); assay: Displacement of [3H]bremazocine from kappa opioid receptor
[41] = target: Alpha-2C adrenergic receptor (Homo sapiens, UniProt P18825); assay: Displacement of [3H][…] from adrenergic alpha-2C receptor
[42] = target: 5-hydroxytryptamine receptor 1A (Homo sapiens, UniProt P08908); assay: Displacement of [3H]8-OH-DPAT from 5HT1A receptor
[43] = target: Metabotropic glutamate receptor 1 (Homo sapiens, UniProt Q13255); assay: Binding affinity at mGluR1
[44] = target: 5-hydroxytryptamine receptor 5A (Homo sapiens, UniProt P47898); assay: Displacement of [3H]LSD from 5HT5A receptor
[45] = target: D(1B) dopamine receptor (Homo sapiens, UniProt P21918); assay: Displacement of radiolabeled SKF-38393 from dopamine D5 receptor
[46] = target: Mu-type opioid receptor (Homo sapiens, UniProt P35372); assay: Displacement of [3H]diprenorphine from mu opioid receptor
[47] = target: 5-hydroxytryptamine receptor 1B (Homo sapiens, UniProt P28222); assay: Displacement of [3H]GR-125743 from 5HT1B receptor

Chain of Metabotropic glutamate receptor 5 (P31424 whole entry): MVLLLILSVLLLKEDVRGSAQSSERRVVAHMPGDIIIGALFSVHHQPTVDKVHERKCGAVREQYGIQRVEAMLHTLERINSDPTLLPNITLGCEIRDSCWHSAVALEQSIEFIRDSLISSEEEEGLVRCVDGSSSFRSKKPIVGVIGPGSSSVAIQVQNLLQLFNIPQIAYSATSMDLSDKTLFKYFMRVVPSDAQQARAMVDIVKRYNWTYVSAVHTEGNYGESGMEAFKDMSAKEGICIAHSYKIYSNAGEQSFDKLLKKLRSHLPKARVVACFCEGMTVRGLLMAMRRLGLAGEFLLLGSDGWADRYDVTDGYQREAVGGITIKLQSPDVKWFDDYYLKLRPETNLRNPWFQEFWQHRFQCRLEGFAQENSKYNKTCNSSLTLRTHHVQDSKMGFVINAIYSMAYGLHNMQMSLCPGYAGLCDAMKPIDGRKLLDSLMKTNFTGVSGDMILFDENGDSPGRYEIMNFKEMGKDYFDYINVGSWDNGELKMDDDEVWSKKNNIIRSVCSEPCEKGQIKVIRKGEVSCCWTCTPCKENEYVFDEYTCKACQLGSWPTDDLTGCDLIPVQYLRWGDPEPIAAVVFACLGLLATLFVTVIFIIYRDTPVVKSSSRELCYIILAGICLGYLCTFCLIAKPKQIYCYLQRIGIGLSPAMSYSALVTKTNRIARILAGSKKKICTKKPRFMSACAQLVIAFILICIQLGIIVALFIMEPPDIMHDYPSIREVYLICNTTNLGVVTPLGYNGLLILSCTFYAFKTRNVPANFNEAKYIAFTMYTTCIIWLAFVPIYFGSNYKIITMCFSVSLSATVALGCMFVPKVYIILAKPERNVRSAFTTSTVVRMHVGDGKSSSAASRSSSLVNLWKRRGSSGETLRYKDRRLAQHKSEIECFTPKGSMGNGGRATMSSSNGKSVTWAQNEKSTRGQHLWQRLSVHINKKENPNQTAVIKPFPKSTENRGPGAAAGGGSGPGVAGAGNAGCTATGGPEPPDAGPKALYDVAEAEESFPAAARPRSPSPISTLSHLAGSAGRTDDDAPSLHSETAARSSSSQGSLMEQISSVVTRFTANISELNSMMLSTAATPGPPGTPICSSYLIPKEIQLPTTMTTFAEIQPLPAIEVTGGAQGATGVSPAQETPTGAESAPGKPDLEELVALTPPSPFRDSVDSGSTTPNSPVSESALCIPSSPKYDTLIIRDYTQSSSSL
Chain of Alpha-2B adrenergic receptor (P18089 whole entry): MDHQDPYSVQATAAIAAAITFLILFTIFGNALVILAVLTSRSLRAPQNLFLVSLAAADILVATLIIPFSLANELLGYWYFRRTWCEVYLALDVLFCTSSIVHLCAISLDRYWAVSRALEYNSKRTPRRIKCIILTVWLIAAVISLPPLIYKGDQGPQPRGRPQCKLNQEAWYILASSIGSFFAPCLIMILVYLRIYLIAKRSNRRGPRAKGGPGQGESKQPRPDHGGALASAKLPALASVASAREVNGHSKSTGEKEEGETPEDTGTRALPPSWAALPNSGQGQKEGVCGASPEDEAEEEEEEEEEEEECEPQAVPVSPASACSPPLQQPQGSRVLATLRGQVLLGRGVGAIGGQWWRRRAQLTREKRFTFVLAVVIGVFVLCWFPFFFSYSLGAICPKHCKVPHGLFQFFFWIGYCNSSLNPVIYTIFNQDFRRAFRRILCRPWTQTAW
Chain of Sodium-dependent dopamine transporter (Q01959 whole entry): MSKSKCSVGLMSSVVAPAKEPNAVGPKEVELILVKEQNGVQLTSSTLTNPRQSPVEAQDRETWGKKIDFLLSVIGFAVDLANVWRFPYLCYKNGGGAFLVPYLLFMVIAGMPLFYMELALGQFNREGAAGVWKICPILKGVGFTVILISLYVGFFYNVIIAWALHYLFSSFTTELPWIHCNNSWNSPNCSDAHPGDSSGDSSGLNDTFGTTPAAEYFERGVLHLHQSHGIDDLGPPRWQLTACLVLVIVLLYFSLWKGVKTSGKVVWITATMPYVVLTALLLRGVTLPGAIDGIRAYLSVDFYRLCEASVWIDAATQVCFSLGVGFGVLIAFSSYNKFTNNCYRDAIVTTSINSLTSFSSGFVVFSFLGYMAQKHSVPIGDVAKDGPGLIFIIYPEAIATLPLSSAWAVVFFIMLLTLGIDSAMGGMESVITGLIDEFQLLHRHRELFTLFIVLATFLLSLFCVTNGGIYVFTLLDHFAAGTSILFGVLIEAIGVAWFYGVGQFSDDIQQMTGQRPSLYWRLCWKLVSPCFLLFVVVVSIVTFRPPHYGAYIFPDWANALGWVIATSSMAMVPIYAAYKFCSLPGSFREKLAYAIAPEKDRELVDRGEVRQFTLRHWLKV
Chain of Muscarinic acetylcholine receptor M5 (P08912 whole entry): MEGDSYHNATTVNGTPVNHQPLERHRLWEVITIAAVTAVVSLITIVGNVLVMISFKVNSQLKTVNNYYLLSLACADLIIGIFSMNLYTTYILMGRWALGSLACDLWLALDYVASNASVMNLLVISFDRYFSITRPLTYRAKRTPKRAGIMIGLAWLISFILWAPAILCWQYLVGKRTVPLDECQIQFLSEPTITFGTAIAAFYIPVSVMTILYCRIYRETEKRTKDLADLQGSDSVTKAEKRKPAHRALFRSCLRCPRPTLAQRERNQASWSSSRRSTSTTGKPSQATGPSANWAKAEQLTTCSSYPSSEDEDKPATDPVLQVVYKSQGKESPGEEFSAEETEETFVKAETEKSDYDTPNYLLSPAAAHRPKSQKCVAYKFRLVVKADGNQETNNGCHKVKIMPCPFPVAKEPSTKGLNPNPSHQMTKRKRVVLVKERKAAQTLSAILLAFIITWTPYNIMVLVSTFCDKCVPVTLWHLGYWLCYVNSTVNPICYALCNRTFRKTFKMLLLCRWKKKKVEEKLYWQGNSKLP
Chain of Muscarinic acetylcholine receptor M2 (P08172 whole entry): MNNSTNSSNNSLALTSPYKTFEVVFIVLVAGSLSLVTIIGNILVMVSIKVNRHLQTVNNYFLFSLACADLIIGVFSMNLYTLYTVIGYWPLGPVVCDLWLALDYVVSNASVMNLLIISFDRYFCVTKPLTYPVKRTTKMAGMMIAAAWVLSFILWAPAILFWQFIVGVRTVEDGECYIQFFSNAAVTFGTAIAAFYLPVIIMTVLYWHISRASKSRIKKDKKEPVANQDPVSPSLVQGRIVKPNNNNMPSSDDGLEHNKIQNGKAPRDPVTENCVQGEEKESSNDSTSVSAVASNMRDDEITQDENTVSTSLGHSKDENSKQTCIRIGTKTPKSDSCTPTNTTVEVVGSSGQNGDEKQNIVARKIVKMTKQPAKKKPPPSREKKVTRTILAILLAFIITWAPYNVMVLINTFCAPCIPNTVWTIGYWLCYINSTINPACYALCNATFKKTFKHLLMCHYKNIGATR
Chain of Metabotropic glutamate receptor 8 (O00222 whole entry): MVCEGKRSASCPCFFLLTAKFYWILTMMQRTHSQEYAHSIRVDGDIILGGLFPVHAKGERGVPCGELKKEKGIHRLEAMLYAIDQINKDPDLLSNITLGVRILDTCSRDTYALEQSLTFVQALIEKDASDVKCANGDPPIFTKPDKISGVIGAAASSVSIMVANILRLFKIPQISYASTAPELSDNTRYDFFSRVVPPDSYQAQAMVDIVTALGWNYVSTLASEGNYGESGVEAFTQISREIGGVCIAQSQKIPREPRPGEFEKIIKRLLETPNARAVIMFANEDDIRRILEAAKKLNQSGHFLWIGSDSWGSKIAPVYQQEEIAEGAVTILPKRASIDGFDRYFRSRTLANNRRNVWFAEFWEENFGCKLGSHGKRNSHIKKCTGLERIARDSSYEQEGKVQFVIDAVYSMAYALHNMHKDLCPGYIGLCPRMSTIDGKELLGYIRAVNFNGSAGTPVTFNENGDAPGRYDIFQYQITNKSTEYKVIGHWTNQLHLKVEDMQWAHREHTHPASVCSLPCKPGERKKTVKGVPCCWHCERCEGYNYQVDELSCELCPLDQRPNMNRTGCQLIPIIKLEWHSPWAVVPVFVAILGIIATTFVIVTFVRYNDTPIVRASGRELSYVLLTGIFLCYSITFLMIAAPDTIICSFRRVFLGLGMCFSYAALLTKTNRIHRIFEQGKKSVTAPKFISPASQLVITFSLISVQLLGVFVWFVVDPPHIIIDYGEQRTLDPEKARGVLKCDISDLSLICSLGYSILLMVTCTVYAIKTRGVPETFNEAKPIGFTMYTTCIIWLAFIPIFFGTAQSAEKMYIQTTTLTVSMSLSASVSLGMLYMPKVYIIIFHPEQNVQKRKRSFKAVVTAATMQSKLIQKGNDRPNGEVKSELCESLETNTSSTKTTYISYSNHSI
Chain of Histamine H2 receptor (P25021 whole entry): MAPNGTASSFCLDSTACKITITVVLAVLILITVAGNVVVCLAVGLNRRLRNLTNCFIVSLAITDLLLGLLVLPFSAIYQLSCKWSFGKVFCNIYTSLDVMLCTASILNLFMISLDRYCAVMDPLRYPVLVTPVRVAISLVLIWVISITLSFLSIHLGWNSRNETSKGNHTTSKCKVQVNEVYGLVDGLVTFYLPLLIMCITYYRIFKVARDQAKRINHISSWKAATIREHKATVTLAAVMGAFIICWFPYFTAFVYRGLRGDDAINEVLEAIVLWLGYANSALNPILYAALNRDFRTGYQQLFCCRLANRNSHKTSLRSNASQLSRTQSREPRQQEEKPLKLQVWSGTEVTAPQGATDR
Chain of Sigma non-opioid intracellular receptor 1 (Q99720 whole entry): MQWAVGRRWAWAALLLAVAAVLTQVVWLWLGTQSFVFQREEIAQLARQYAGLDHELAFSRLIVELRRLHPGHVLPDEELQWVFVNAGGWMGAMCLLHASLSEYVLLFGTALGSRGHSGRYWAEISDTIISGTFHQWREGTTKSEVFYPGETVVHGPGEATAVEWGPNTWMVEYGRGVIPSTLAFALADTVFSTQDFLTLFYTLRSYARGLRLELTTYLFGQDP

With `N#Cc1cc(F)cc(C#Cc2csc(CF)n2)c1` as the compound, how does the IC50 [1] read?
The IC50 was 0.036 nM.

And the Ki [2]?
Its Ki is greater than 10 µM.

What about the Ki [3] of the same compound?
Its Ki is greater than 10 µM.

What about the Ki [4] of the same compound?
Its Ki is greater than 10 µM.

And the Ki [5]?
Its Ki is greater than 10 µM.

What about the Ki [6] of the same compound?
The Ki was greater than 10 µM.

What about the Ki [7] of the same compound?
Its Ki is greater than 10 µM.

And the Ki [8]?
The Ki was greater than 10 µM.

What about the logD [9] of the same compound?
Its logD is 2.18.

What about the Ki [10] of the same compound?
Its Ki is greater than 10 µM.

What about the Ki [11] of the same compound?
Its Ki is greater than 10 µM.

And the Ki [12]?
Its Ki is greater than 10 µM.

And the Ki [13]?
The Ki was greater than 10 µM.

And the Ki [14]?
Its Ki is greater than 10 µM.

And the Ki [15]?
The Ki was greater than 10 µM.

And the Ki [16]?
Its Ki is greater than 10 µM.

And the Ki [17]?
Its Ki is greater than 10 µM.

And the Ki [18]?
The Ki was greater than 10 µM.

What about the Ki [19] of the same compound?
Its Ki is greater than 10 µM.

And the Ki [20]?
Its Ki is greater than 10 µM.

And the Ki [21]?
Its Ki is greater than 10 µM.

And the Ki [22]?
The Ki was greater than 10 µM.

What about the Ki [23] of the same compound?
The Ki was greater than 10 µM.

And the Ki [24]?
Its Ki is greater than 10 µM.

What about the Ki [25] of the same compound?
The Ki was greater than 10 µM.

And the Ki [26]?
The Ki was greater than 10 µM.

And the Ki [27]?
Its Ki is greater than 10 µM.

And the Ki [28]?
The Ki was greater than 10 µM.

What about the Ki [29] of the same compound?
The Ki was greater than 10 µM.

What about the Ki [30] of the same compound?
The Ki was greater than 10 µM.

And the Ki [31]?
The Ki was greater than 10 µM.

What about the Ki [32] of the same compound?
Its Ki is greater than 10 µM.

And the Ki [33]?
The Ki was greater than 10 µM.

And the Ki [34]?
The Ki was greater than 10 µM.

And the Ki [35]?
Its Ki is greater than 10 µM.

And the Ki [36]?
The Ki was greater than 10 µM.

And the Ki [37]?
Its Ki is greater than 10 µM.

And the Ki [38]?
The Ki was greater than 10 µM.

And the Ki [39]?
The Ki was greater than 10 µM.

What about the Ki [40] of the same compound?
The Ki was greater than 10 µM.

What about the Ki [41] of the same compound?
Its Ki is greater than 10 µM.

What about the Ki [42] of the same compound?
Its Ki is greater than 10 µM.

And the Ki [43]?
Its Ki is greater than 10 µM.

And the Ki [44]?
Its Ki is greater than 10 µM.

What about the Ki [45] of the same compound?
The Ki was greater than 10 µM.

And the Ki [46]?
The Ki was greater than 10 µM.

What about the Ki [47] of the same compound?
The Ki was greater than 10 µM.

With `FCc1nc(C#Cc2cccc(F)c2)cs1` as the compound, how does the IC50 [1] read?
Its IC50 is 0.48 nM.

Which IC50 [1] does the source give for `COc1cccc(C#Cc2csc(CF)n2)c1` here?
Its IC50 is 0.52 nM.

Source: ChEMBL document CHEMBL1145430, “Synthesis and simple 18F-labeling of 3-fluoro-5-(2-(2-(fluoromethyl)thiazol-4-yl)ethynyl)benzonitrile as a high affinity radioligand for imaging monkey brain metabotropic glutamate subtype-5 receptors with positron emission tomography” (J Med Chem, 2007)
